The record followed here is PubChem BioAssay AID602226 (The Scripps Research Institute Molecular Screening Center, 2012).

This test deals with Aryl hydrocarbon receptor (Cavia porcellus). The test is described as follows: competitors of radiolabeled TCDD at AHR – cell lysate, guinea pig liver cytosol, radiometric, counter-screen for AHR activator project, late-stage follow-up (AID 602226). The note with it: [3H]TCDD HAP binding; for inhibition: at 10 µM, stronger effect = higher value. The procedure, abridged:
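assay system = guinea pig hepatic cytosol, AHR source | input = 2 mg/mL cytosolic protein | times = 1 h binding incubation, room temperature | technique = Hydroxyapatite capture, Tween-buffer washes, then scintillation counting | read-out = percent inhibition of specific [3H]TCDD binding, TCDF-defined nonspecific subtracted | repeats = three replicates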
A general note: The purpose of a counterscreen is to sort out artefacts and off-target activity.

[1] abbreviates: measured here: IC50 range lower bound.
Where [2] appears, read: measured here: IC50 range upper bound.

The source made the active and inactive calls.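 Rule for the calls: active = average inhibition of labeled dioxin binding to the receptor of at least 10% at 10 µM; inactive = the rest.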

As for `Cc1csc(SCC(=O)Nc2ccc(Cl)cn2)n1`, the inhibition is 9.5% (inactive).
For `Cc1nc(N)nc(Nc2ccc(Cl)cc2)c1Br`, the inhibition was 79%. Further, the IC50 under setting [1] came out at 100 nM. Also, the IC50 under setting [2] stood at 1000 nM.
In the case of `CCOC(=O)Cc1cc(-c2ccc(O)cc2)nc2ccc3ccccc3c12`, the inhibition is 39%. Under setting [1], this molecule showed an IC50 of 1000 nM.
Regarding `COc1ccc(NC(=O)c2cccc3c(Br)cccc23)cc1`, the inhibition was 65%. Under setting [1], the half-inhibitory concentration (IC50) was 100 nM. Besides, under setting [2], the IC50 came to 1000 nM.
For `Cc1ccc(-c2cc(-c3cccs3)[nH]n2)c(O)c1`, the inhibition was 99%. The same molecule registered a 50% inhibitory concentration (IC50) under setting [2] of 100 nM.
For the molecule `COc1ccccc1NC(=O)c1ccc(C(=O)Nc2ccccc2OC)nc1`, the inhibition was 32%.

A word on the inhibition: it is the share of the control response that was lost under treatment. For orientation: IC50 means the point on the concentration scale where inhibition reaches its midpoint.
